Activity calls are given as the source filed them. No cut-off for these calls is given here.

For experiment [1], the target named is T1, Androgen receptor (Mus musculus) (UniProt P19091).
T1 sequence (whole entry): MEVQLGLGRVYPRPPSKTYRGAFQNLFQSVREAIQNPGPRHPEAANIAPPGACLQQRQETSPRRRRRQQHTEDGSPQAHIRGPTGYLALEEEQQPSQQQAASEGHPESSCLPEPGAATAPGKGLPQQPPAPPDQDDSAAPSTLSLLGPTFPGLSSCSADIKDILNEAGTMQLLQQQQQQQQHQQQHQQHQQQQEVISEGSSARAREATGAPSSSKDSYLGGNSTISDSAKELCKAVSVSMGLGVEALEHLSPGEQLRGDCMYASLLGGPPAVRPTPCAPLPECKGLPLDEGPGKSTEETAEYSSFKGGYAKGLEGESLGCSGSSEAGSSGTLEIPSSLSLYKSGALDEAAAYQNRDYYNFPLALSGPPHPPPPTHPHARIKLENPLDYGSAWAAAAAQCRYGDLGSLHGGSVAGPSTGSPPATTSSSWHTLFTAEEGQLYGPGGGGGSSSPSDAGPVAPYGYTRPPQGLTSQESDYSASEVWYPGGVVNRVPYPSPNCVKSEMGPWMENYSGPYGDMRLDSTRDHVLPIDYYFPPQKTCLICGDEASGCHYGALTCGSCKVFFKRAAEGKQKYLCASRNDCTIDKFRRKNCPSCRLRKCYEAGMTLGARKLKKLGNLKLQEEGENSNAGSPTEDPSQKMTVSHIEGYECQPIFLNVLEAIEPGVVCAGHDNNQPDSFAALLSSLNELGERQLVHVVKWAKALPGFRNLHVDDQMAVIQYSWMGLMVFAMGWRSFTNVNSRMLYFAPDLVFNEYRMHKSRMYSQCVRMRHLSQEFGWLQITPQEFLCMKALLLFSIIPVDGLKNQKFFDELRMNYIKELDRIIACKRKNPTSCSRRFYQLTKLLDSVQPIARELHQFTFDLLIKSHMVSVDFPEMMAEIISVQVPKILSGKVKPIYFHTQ
The experiment in a line: Antagonist activity against mouse androgen receptor assessed as reduction of 10 nM DHT-induced transcriptional activity at 10 uM after 24 hrs by cell-based luciferase reporter gene assay relative to control. Summed up:
(§1)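 Transcriptional activity is expressed as a percentage after 10 μM compound, given alone for agonist mode or with 10 nM DHT for antagonist mode. Data are from triplicate experiments.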

In experiment [2] the target is T1, Androgen receptor (Mus musculus). The experiment can be described thus: Agonist activity at mouse androgen receptor at 10 uM after 24 hrs by cell-based luciferase reporter gene assay relative to control. An outline of the steps:
as §1

With `COc1ccc2c(c1)CCN(c1ccc(C(=O)Nc3cccc(C)n3)cn1)C2`, in experiment [1], the inhibition was found to be 94.9%. The Activity in experiment [2] turned out to be 4%.
The corresponding values for `O=C(Nc1ncccn1)c1ccc(N2CCc3ccccc3C2)nc1` are 27.5% and 9.4%.
`CCOc1ccc2c(c1OCc1ccccc1)CCN(c1ccc(C(=O)N(C)c3cccc(C)n3)cn1)C2`: the inhibition in experiment [1] was found to be 77.5%. The Activity in experiment [2] stood at 1.6%.
For `Cc1ccnc(NC(=O)c2ccc(N3CCc4ccccc4C3)nc2)c1`, in that order: 58.6% and 3.6%.
As to `CCOc1ccc2c(c1)CCN(c1ccc(C(=O)Nc3cccc(OC)c3)cn1)C2`, in experiment [1], the inhibition was 95.6%. The Activity in experiment [2] stood at 4%.
With `Cc1ccc(NC(=O)c2ccc(N3CCc4ccccc4C3)nc2)nc1`, the inhibition in experiment [1] is 90.2%. In experiment [2], the Activity is 3%.
For `Cc1cccc(NC(=O)c2ccc(N3CCN(C)CC3)nc2)n1`, the inhibition entry in experiment [1] is “inactive”. In experiment [2], this compound showed an Activity of 14.1%.
Consider `COc1cc2c(cc1OC)CN(c1ccc(C(=O)Nc3cc(C)ccn3)cn1)CC2`, for which, in experiment [1], the inhibition is 88.3%. The Activity in experiment [2] was determined as 2.7%.
For `COc1ccc(NC(=O)c2ccc(N3CCc4ccccc4C3)nc2)cn1`, in that order: 79.6% and 7.2%.
The corresponding values for `Cc1cccc(NC(=O)c2ccc(N3CCCCC3)nc2)n1` are 65.7% and 6.8%.
The corresponding values for `Cc1ccnc(N(C)C(=O)c2ccc(N3CCc4ccccc4C3)nc2)c1` are 32.5% and 12.1%.
Take `O=C(Nc1nccs1)c1ccc(N2CCc3ccccc3C2)nc1`: the inhibition in experiment [1] was 57.4%. The Activity in experiment [2] is 9.7%.
For `Cc1cccnc1NC(=O)c1ccc(Cl)nc1`, in that order: 0.6% and 3.8%.
`O=C(Nc1ccc(F)cc1)c1ccc(N2CCc3ccccc3C2)nc1`: the inhibition in experiment [1] stood at 65.1%. The Activity in experiment [2] is 7.1%.
For `COc1cc2c(cc1OC)CN(c1ccc(C(=O)Nc3cccc(C)n3)cn1)CC2`, in that order: 94.4% and 2.1%.
The corresponding values for `Cc1cccc(NC(=O)c2ccc(N3CCc4cc(OC(C)C)ccc4C3)nc2)n1` are 95.3% and 3.5%.
Consider `COc1cc2c(cc1OC)CN(c1ccc(C(=O)Nc3ncccc3C)cn1)CC2`, for which the inhibition in experiment [1] was 60.9%. Besides, the Activity in experiment [2] was 3.1%.
`Cc1ccccc1N(C)C(=O)c1ccc(N2CCc3ccccc3C2)nc1`: in experiment [1], the inhibition worked out at 48.2%. The Activity in experiment [2] stood at 11.7%.
The corresponding values for `CCOc1ccc2c(c1OCc1ccccc1)CCN(c1ccc(C(=O)Nc3cccc(C)n3)cn1)C2` are 92.9% and 0.6%.
Regarding `COc1cccc(N(C)C(=O)c2ccc(N3CCc4ccccc4C3)nc2)c1`, in experiment [1], the inhibition was found to be 46.4%. In experiment [2], the Activity is 12.5%.
`COc1ccccc1NC(=O)c1ccc(N2CCc3ccccc3C2)nc1`: in experiment [1], the inhibition was 59%. The same compound had an Activity in experiment [2] of 7.4%.
For `COc1cccc(NC(=O)c2ccc(N3CCc4c(ccc(OC)c4OC)C3)nc2)c1`, in that order: 96.6% and 3.9%.
On to `CCOc1ccc2c(c1OC)CCN(c1ccc(C(=O)Nc3cccc(C)n3)cn1)C2`, for which, in experiment [1], the inhibition amounted to 91%. The same compound displayed an Activity in experiment [2] of 1.7%.
On to `CCOc1c(Cl)c(Cl)c2c(c1OCc1ccccc1)CCN(c1ccc(C(=O)Nc3cccc(C)n3)cn1)C2`, for which, in experiment [1], the inhibition was 86.4%. This compound gave an Activity in experiment [2] of 1%.
For `COc1cccc(NC(=O)c2ccc(N3CCc4ccccc4C3)nc2)c1`, in that order: 80.4% and 13.6%.
The corresponding values for `COc1ccccc1N(C)C(=O)c1ccc(N2CCc3ccccc3C2)nc1` are 48.8% and 9%.
`CCOc1ccc2c(c1OCC)CCN(c1ccc(C(=O)Nc3cccc(C)n3)cn1)C2`: the inhibition in experiment [1] came to 88.3%. This compound returned an Activity in experiment [2] of 1%.

These data come from ChEMBL document CHEMBL2331274, “SAR based design of nicotinamides as a novel class of androgen receptor antagonists for prostate cancer” (J Med Chem, 2013).
